The values that follow come from ChEMBL document CHEMBL3875148, “Synthesis and biological evaluation of novel alkyl diamine linked bivalent β-carbolines as angiogenesis inhibitors” (Eur J Med Chem, 2016).

Data set [1] is described as follows: Antiproliferative activity against human EAhy926 cells measured after 48 hrs by MTT assay. To be noted: EA.hy 926, 48 h. The class given is functional, cell-based. (Formazan colour is commonly taken as a measure of viable cells.)
A short description of data set [2]: Aqueous solubility of the compound. The class given is physicochemical.
Data set [3] relates to EA.hy 926. Briefly: Antimigratory activity against human EAhy926 cells assessed as inhibition of VEGF-induced cell migration incubated for 24 hrs by wound healing assay. The data set is classed as functional, cell-based. In short, it runs like this:
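Wound-healing scratch assay in EA.HY926 endothelial cells with VEGF stimulation. Compound tested across 0.3 to 30, with Endostar as positive control. Migration was compared against untreated cells.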

For data set [4], the system named is EA.hy 926. Briefly: Antiangiogenic activity against human EAhy926 cells assessed as inhibition of VEGF-induced capillary-like tube formation measured after 24 hrs by phase contrast microscopic analysis. The data set is classed as functional, cell-based. In short, it runs like this: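 EA.HY926 cells were plated on Matrigel-coated wells and treated for 24 h at 0.3–30. Capillary-like tubules with multicentric junctions were scored by imaging against compound-free controls.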

The species entered for another data set is Gallus gallus. In words: Antiangiogenic activity against 5-day-old chicken egg chorioallantoic membrane at 0.3 to 30 uM/disc incubated for 48 hrs by microscopic analysis. The class given is functional, tissue-based.

Structures are written as SMILES. The source made the active and inactive calls. No cut-off for these calls is given here. Some results are limits rather than exact numbers.

In turn, `CCCCCCn1c2ccccc2c2ccnc(CNCCCNCc3nccc4c5ccccc5n(CCCCCC)c34)c21` displayed an IC50 in data set [1] of 9.23 µM.

As to `Cl.c1ccc2c(c1)[nH]c1c(CNCCCCNCc3nccc4c3[nH]c3ccccc34)nccc12`, in data set [1], 25.8 µM corresponded to half-maximal inhibition (IC50). Also, the solubility in data set [2] was greater than 10000 µg/mL.

Molecule `Clc1cccc(Cn2c3ccccc3c3ccnc(CNCCCCCNCc4nccc5c6ccccc6n(Cc6cccc(Cl)c6)c45)c32)c1` yielded an IC50 in data set [1] of 4.69 µM. This counts as single-digit micromolar.

`CCCCn1c2ccccc2c2ccnc(CNCCCCNCc3nccc4c5ccccc5n(CCCC)c34)c21` came in with an IC50 in data set [1] of 4.37 µM.

For the molecule `CCn1c2ccccc2c2ccnc(CNCCCNCc3nccc4c5ccccc5n(CC)c34)c21`, it took 7.77 µM to reach half-maximal inhibition in data set [1] (IC50).

In the case of `c1ccc(CCCn2c3ccccc3c3ccnc(CNCCCCCCNCc4nccc5c6ccccc6n(CCCc6ccccc6)c45)c32)cc1`, in data set [1], 3.22 µM corresponded to half-maximal inhibition (IC50).

`CC(C)Cn1c2ccccc2c2ccnc(CNCCCCCCNCc3nccc4c5ccccc5n(CC(C)C)c34)c21` showed an IC50 in data set [1] of 5.55 µM.

With `CCCCn1c2ccccc2c2ccnc(CNCCCCCCNCc3nccc4c5ccccc5n(CCCC)c34)c21`, in data set [1], it took 2.92 µM to reach half-maximal inhibition (IC50).

As to `CC(C)Cn1c2ccccc2c2ccnc(CNCCCCNCc3nccc4c5ccccc5n(CC(C)C)c34)c21`, the IC50 in data set [1] was found to be 8.06 µM.

Regarding `c1ccc(Cn2c3ccccc3c3ccnc(CNCCCCCCNCc4nccc5c6ccccc6n(Cc6ccccc6)c45)c32)cc1`, half-maximal inhibition in data set [1] (IC50) was put at 3.81 µM.

`CCCCCCn1c2ccccc2c2ccnc(CNCCCCCNCc3nccc4c5ccccc5n(CCCCCC)c34)c21`: the IC50 in data set [1] came to 5.16 µM.

As for `Fc1ccc(Cn2c3ccccc3c3ccnc(CNCCCNCc4nccc5c6ccccc6n(Cc6ccc(F)cc6)c45)c32)cc1`, in data set [1], the IC50 was determined as 8.87 µM.

For `CC(C)n1c2ccccc2c2ccnc(CNCCCCCCNCc3nccc4c5ccccc5n(C(C)C)c34)c21`, the IC50 in data set [1] worked out at 8.56 µM.

On to `CCn1c2ccccc2c2ccnc(CNCCCCNCc3nccc4c5ccccc5n(CC)c34)c21`, for which the IC50 in data set [1] stood at 5.36 µM.

In the case of `c1ccc(CCCn2c3ccccc3c3ccnc(CNCCCNCc4nccc5c6ccccc6n(CCCc6ccccc6)c45)c32)cc1`, the IC50 in data set [1] turned out to be 9.35 µM.

In turn, `CCCCn1c2ccccc2c2ccnc(CNCCCNCc3nccc4c5ccccc5n(CCCC)c34)c21` yielded an IC50 in data set [1] of 8.39 µM. The IC50 values of the last two molecules are within 1.5-fold of each other.

`Fc1ccc(Cn2c3ccccc3c3ccnc(CNCCCCNCc4nccc5c6ccccc6n(Cc6ccc(F)cc6)c45)c32)cc1` showed an IC50 in data set [1] of 4.96 µM.

With `CCCCn1c2ccccc2c2ccnc(CNCCCCCNCc3nccc4c5ccccc5n(CCCC)c34)c21`, the inhibition result in the data set with EA.hy 926 [3] and in the data set with EA.hy 926 [4] was “Dose-dependent effect” in each case. In data set [1], half-maximal inhibition (IC50) was put at 2.16 µM. Besides, the result in the data set filed under Gallus gallus was Active.

Regarding `CCCCCCCCn1c2ccccc2c2ccnc(CNCCCCCNCc3nccc4c5ccccc5n(CCCCCCCC)c34)c21`, the IC50 in data set [1] worked out at 8 µM. In other words, the single-digit micromolar range.

Molecule `COc1ccc(/C=C\c2cc(OC)c(OC)c(OC)c2)cc1OP(=O)(O)O` [FOSBRETABULIN] yielded an IC50 in data set [1] of 6.4 µM. This IC50 and that of the molecule before are within 1.5-fold of each other.

Molecule `Cn1c2ccccc2c2ccnc(CNCCCCNCc3nccc4c5ccccc5n(C)c34)c21` had an IC50 in data set [1] of 17 µM.

As to `c1ccc2c(c1)[nH]c1c(CNCCCCCNCc3nccc4c3[nH]c3ccccc34)nccc12`, the IC50 in data set [1] was 14.5 µM.

In the case of `c1ccc(Cn2c3ccccc3c3ccnc(CNCCCNCc4nccc5c6ccccc6n(Cc6ccccc6)c45)c32)cc1`, it took 8.89 µM to reach half-maximal inhibition in data set [1] (IC50). Against the preceding molecule, the IC50 is about 1.6-fold lower.

Take `c1ccc(CCCn2c3ccccc3c3ccnc(CNCCCCNCc4nccc5c6ccccc6n(CCCc6ccccc6)c45)c32)cc1`: the IC50 in data set [1] came out at 4.78 µM.

In turn, `CCCCCCCCn1c2ccccc2c2ccnc(CNCCCCNCc3nccc4c5ccccc5n(CCCCCCCC)c34)c21` showed a concentration for half-maximal inhibition (IC50) in data set [1] of 9.33 µM.

Turning to `CCCCCCn1c2ccccc2c2ccnc(CNCCCCCCNCc3nccc4c5ccccc5n(CCCCCC)c34)c21`, half-maximal inhibition in data set [1] (IC50) required 8.2 µM. The IC50 values of the last two molecules are within 1.5-fold of each other.

Regarding `Cn1c2ccccc2c2ccnc(CNCCCCCCNCc3nccc4c5ccccc5n(C)c34)c21`, 11.5 µM corresponded to half-maximal inhibition in data set [1] (IC50).

Take `c1ccc(CCCn2c3ccccc3c3ccnc(CNCCCCCNCc4nccc5c6ccccc6n(CCCc6ccccc6)c45)c32)cc1`: the midpoint of inhibition in data set [1], the IC50, lay at 2.76 µM. This IC50 lies about 4.2-fold lower than the previous one.

With `CCCCCCn1c2ccccc2c2ccnc(CNCCCCNCc3nccc4c5ccccc5n(CCCCCC)c34)c21`, in data set [1], the half-maximal inhibitory concentration (IC50) amounted to 8.93 µM.

The IC50 is the point on the concentration scale where inhibition reaches its midpoint. A higher IC50 goes with weaker potency. One may read the solubility as the concentration that dissolves in the medium under given conditions. Lower therefore signals little dissolved substance.
